Screening data from PubChem BioAssay.
SENP6 block: inhibitors of human SENP6 protease; Q9GZR1; Recombinant SENP6 catalytic domain, aminoluciferin luminescence; inhibition, % at 10 µM; 1.8% of 330,000 active; AID 2599;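 active = inhibition above about 50% at the single tested dose, limit read from the data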
Target sequence (Q9GZR1 628-1112 limits assumed): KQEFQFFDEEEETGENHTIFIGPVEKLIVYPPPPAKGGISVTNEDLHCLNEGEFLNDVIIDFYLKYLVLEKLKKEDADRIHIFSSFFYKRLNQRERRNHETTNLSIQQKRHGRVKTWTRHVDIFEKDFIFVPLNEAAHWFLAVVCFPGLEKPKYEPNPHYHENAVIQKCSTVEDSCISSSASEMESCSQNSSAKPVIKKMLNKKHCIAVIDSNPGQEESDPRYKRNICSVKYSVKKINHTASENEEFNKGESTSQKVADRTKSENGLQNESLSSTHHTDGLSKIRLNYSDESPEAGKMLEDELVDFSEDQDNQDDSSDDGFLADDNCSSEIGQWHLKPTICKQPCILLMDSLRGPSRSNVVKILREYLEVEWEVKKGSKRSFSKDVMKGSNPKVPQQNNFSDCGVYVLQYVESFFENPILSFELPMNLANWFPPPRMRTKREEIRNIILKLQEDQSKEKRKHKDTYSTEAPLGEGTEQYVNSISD
SENP8 block-1: blocks human SENP8 cleavage of Nedd8 substrate; Q96LD8; recombinant SENP8, Nedd8 substrate fluorescence; inhibition, % at 20 µM; 0.64% of 360,000 active; in the data active = inhibition mostly above about 40%, no sharp cut-off; inactive = mostly below about 27%
SENP8 block-2: SENP8 protease inhibition; inhibition, % at 10 µM; Q96LD8; 1.2% of 330,000 active; purified SENP8, Z-RLRGG-aminoluciferin cleavage, luminescence; in the data active = inhibition above about 50%
SENP7 inh: blocks the human protease SENP7; Q9BQF6; recombinant SENP7, Z-RLRGG-aminoluciferin luminescence, 40 min; inhibition, % at 5 µM; 1.5% of 330,000 active;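 active = inhibition above about 50% at the single test dose, limit read from the data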
Apaf1 inhib: blocks human Apaf-1 apoptosome activity; O14727; reconstituted apoptosome caspase-3 activity, DEVD-Rh110 fluorescence; inhibition, % at 20 µM; 0.71% of 330,000 active; active = inhibition of at least 40% at 20 µM
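Assay system – apoptosome proteins · Medium – Hepes buffer, pH 7.5 · Also added – cytochrome c with DEVD-Rh110 · Timing – 30 min compound preincubation, 50 min activation, room temperature · Detection – Rh110 fluorescence, excitation 480 nm, emission 540 nm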
UBC13 polyUb: human UBC13 polyubiquitination inhibition. P61088. UBC13 polyubiquitin chain formation, TR-FRET. inhibition, % at 20 µM. 0.47% of 330,000 active. AID 485273; in the data active = inhibition above about 45%, passing the limit was not always enough
Target sequence (P61088 whole entry, looked up): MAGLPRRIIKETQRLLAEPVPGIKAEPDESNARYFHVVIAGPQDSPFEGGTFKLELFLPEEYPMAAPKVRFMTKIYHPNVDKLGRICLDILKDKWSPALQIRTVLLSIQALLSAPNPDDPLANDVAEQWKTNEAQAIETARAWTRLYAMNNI
SENP8 conf: SENP8 (human) inhibition, single concentration confirmation; shares compounds with SENP8 block-1; purified SENP8, Nedd8-AMC/pro-Nedd8 cleavage fluorescence, 30 min; inhibition, % at 25 µM; 15% of 1,400 active; in the data active = inhibition mostly above about 39%, no sharp cut-off; inactive = mostly below about 34%
Numbers stand for hits; - = inactive; . = no result given. Most compounds without a hit are left out; they make up all but 3.1% or so of the library.

SMILES | SENP6 block | SENP8 block-1 | SENP8 block-2 | SENP7 inh | Apaf1 inhib | UBC13 polyUb | SENP8 conf
Cc1cc(C)cc(NC(=O)CN(C)S(=O)(=O)c2cnc[nH]2)c1 | - | 42 | - | - | - | - | -
COc1ccc(S(=O)(=O)NC(=O)C2(C)CCN2C(=O)C2CC2)cc1 (stereo not drawn) | . | - | . | . | . | . | .
CCCCNC(=O)c1nc(-c2cc3ccccc3[nH]2)oc1-c1ccccc1 | . | - | . | . | . | . | .
O=C(c1cc(-c2ccc(Cl)cc2)on1)N1CCOCC1 | - | - | - | - | - | - | .
COC(=O)C(N)CCCCN (stereo not drawn) | - | 43.0 | - | - | - | - | -
CN(Cc1c(F)cccc1Cl)C(=O)CNC(=O)c1cccs1 | - | - | - | - | - | - | .
O=C(N[C@H]1CC[C@H](CCNC(=O)C2CC2)O[C@@H]1CO)c1ccccn1 | . | - | . | . | . | . | .
O=C(NCCCN1CCCCCC1)C1CC(=O)N(CCc2ccccc2)C1 (stereo not drawn) | - | 55.9 | - | - | - | - | -
CSc1nncc(/C(C)=N\Nc2ccccc2C)n1 | - | 53.9 | - | - | - | - | -
CS(=O)(=O)c1ccc(NC(=O)CCCc2nc3ccccc3c(=O)[nH]2)cc1 | - | 53.9 | - | - | - | - | -
Cc1ccc(Nc2nc(N)c([N+](=O)[O-])c(NCCO)n2)cc1C | - | 48.4 | - | - | - | - | -
CSCC[C@H](NC(=O)[C@@H]1CSC2c3ccccc3C(=O)N21)C(=O)N1CCC[C@H]1CO (stereo partly drawn) | - | 62 | - | - | - | - | -
CC(=O)Nc1cc2c(cc1Br)OCCO2 | - | 47.1 | - | - | - | - | -
CCOC(=O)C1=C(C)NC(=O)NC1c1ccc(OCCO)c(OC)c1 (stereo not drawn) | - | 40.0 | - | - | - | - | -
Cn1cc([C@]2(O)C(=O)Nc3ccc(OC(F)(F)F)cc32)c2ccccc21 | . | - | . | . | . | . | .
COc1ccc(/C=N/Nc2nnc(C)n2N)cc1OC | - | 41 | - | - | - | - | -
CC1CCN(S(=O)(=O)c2ccc3c(c2)C(Cl)(Cl)C(=O)N3)CC1 | . | - | . | . | . | . | .
CCCNCc1cc(OC)c(OCCC)cc1Cl | - | 40 | - | - | - | - | -
CS(=O)(=O)c1ccc(Cl)c(NC(=O)CCCc2nc3ccccc3c(=O)[nH]2)c1 | - | - | - | - | - | - | .
O=C(Nc1ccc2ccccc2c1)C(c1ccc(C(F)(F)F)cc1)n1c(=O)c(-c2cc3ccccc3[nH]2)nc2ccccc21 (stereo not drawn) | . | - | . | . | . | . | .
CC(=O)Nc1cc(-c2cccc(C(=O)N(C)C)c2)cn2c(-c3ccc(C(C)=O)cc3)cnc12 | . | - | . | . | . | . | .
O=C1O[C@@H]([C@H](O)CO)C(O)=C1O | - | 40 | - | - | - | - | -
CCCCN(C(C)=O)c1c(CC)nc2ccc(C(=O)NCCOc3ccc(OC)cc3)cn12 | . | - | . | . | . | . | .
CN(C)/C=C/C=C1C(=O)CCCC1=O | - | 49 | - | - | - | - | -
O=C(/C=C/[C@H]1O[C@@H](n2ccc(=O)[nH]c2=O)[C@H](O)[C@@H]1O)NCCCc1ccccc1 | . | - | . | . | . | . | .
SMILES | SENP6 block | SENP8 block-1 | SENP8 block-2 | SENP7 inh | Apaf1 inhib | UBC13 polyUb | SENP8 conf
CC(C)c1noc2ncc(C(=O)c3cc(Cl)cc(Cl)c3O)cc12 | - | 46 | - | - | - | - | -
CCOc1ccc(N2C(=O)CSC2=S)cc1 | - | - | - | - | - | - | .
Nc1cc(Cl)nc(N/N=C/c2ccccc2[N+](=O)[O-])n1 | - | 51.8 | - | - | - | - | -
COc1ccc(NC(=O)C(c2ccccc2F)n2c(=O)c(-c3cc4ccccc4[nH]3)nc3ccccc32)cc1 (stereo not drawn) | . | - | . | . | . | . | .
Nc1cc2nn(-c3ccccc3)nc2cc1Cl | . | - | . | . | . | . | .
CCNC(=O)C1(C)CCCN(C(=O)c2ccc3c(c2)C(C)(C)CCC3(C)C)C1 (stereo not drawn) | . | - | . | . | . | . | .
CC(N=Cc1cc([N+](=O)[O-])ccc1O)c1ccccc1 (stereo not drawn) | - | - | - | - | - | - | .
CCCC[n+]1ccc(-c2nc3ccc([N+](=O)[O-])cc3[nH]2)cc1 | - | - | - | - | - | - | .
Cc1ccc(/C=C/c2onc(C)c2S(=O)(=O)N2CCC(C(=O)N3CCCCC3)CC2)cc1 | - | - | - | - | - | - | .
Cc1ccc(NC(=O)CN2CCc3cc4c(cc3C2)OCCCO4)cc1 | - | 43 | - | - | - | - | -
Cn1cccc1/C=C1\SC(=Nc2ccc(O)cc2)NC1=O | - | - | - | - | - | - | .
COc1ccc(C(=O)c2cc(OC)c(OC)c(OC)c2)cc1OC | . | - | . | . | . | . | .
CCOC(=O)C1(C)CCN1C(=O)c1ccc(OC)c(OC)c1 (stereo not drawn) | . | - | . | . | . | . | .
COC(=O)[C@]12CCCCC=C1N(Cc1ccc3c(c1)OCO3)C(=O)[C@H](CC(=O)NCC13CC4CC(CC(C4)C1)C3)C2 | . | - | . | . | . | . | .
Cc1oc2cc([N+](=O)[O-])c(O)c([N+](=O)[O-])c2c1C(=O)c1ccc(Cl)cc1 | - | 42.3 | - | - | - | - | -
Cc1ccc(Nc2nc(N)c([N+](=O)[O-])c(N3CCOCC3)n2)cc1C | - | 41.3 | - | - | - | - | -
OC[C@H]1O[C@H](OCc2ccccc2)[C@H](O[C@@H]2OC[C@@H](O)[C@H](O)[C@H]2O)[C@@H](O)[C@@H]1O | - | 41.9 | - | - | - | - | -
COC(=O)c1ccc(C)cc1C1CN=NC12Cc1cc(C)ccc1C2=O (stereo not drawn) | . | 57 | . | . | . | . | -
Cn1cnc2nc[nH]c2c1=O | . | 58 | . | . | . | . | -
COc1ccc(N2C(=O)[C@@H]3[C@H](C2=O)[C@H]2c4ccccc4C=CN2[C@@H]3C(C)=O)cc1 | . | 62.6 | . | . | . | . | 92.7
CN1CCN(c2ccc(-c3cccc(NC(=O)COc4ccc(Cl)cc4)c3)nn2)CC1 | - | - | - | - | - | - | .
O=C1c2ccccc2C(c2nnnn2-c2ccc3c(c2)OCCO3)N1CCCn1ccnc1 (stereo not drawn) | . | - | . | . | . | . | .
CC1C/C(=N/Nc2ccc([N+](=O)[O-])cc2[N+](=O)[O-])CC(C)(C)C1 (stereo not drawn) | - | 45.5 | - | - | - | - | -
CCOc1ccc(NS(=O)(=O)c2ccc(Cl)c(N=Nc3c(O)[nH]c(=S)[nH]c3=O)c2)cc1Br | . | 40 | . | . | . | . | -
COc1ccc(C(=O)/C=C/c2ccc(C)cc2)c(OC(=O)c2ccc([N+](=O)[O-])cc2)c1 | - | 42.6 | - | - | - | - | -
Cc1cc(F)cc(-c2cc(C(=O)NCC3CCCCC3)[nH]n2)c1 | . | - | . | . | . | . | .
Cc1ccc(N/C=C/c2onc(C)c2[N+](=O)[O-])cc1 | 60 | 54 | - | 78 | - | - | -
